ChEMBL document CHEMBL4376807, “Hydroxamic Acid Derivatives of β-Carboline/Hydroxycinnamic Acid Hybrids Inducing Apoptosis and Autophagy through the PI3K/Akt/mTOR Pathways” (J Nat Prod, 2019)
Calls of active or inactive are those of the source. The rule behind the calls is not given here.

Legend:
[1] = Inhibition of PI3K/AKT/mTOR signaling in human Bel7402 cells assessed as reduction in AKT phosphorylation at 20 uM after 24 to 72 hrs by Western blot analysis; type: cell-based
Outline: (§1)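 Bel7402 cells (1.5 × 10^5/mL) treated 24 or 72 h. Lysates (0.05 mg/lane) run on 12% SDS-PAGE, transferred to nitrocellulose, blocked with 5% nonfat milk. Probed for phospho-Akt (Ser473), total Akt, phospho-mTOR, total mTOR and β-actin; HRP secondary, chemiluminescent detection. Bands quantified against vehicle control; mean ± SD of three separate assays.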

Bel-7402 [2] = assay: Induction of apoptosis in human Bel7402 cells assessed as annexin-V positive cells at 20 uM after 72 hrs by […] relative to control; type: functional
Histone deacetylase 1 = Histone deacetylase 1 (Homo sapiens, UniProt Q13547); assay: Inhibition of HDAC1 (unknown origin) using Boc-Lys (Ac)-AMC as substrate incubated for 60 mins by fluorimetric assay
[3] = Inhibition of PI3K/AKT/mTOR signaling in human Bel7402 cells assessed as reduction in mTOR phosphorylation at 20 uM after 24 to 72 hrs by Western blot analysis; type: cell-based; outline: as §1
Bel-7402 [4] = assay: Induction of autophagy in human Bel7402 cells assessed as accumulation of autophagic vacuoles at 20 uM after 24 hrs by acridine orange staining based fluorescence microscopic method; type: functional, cell-based
Outline: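 Bel7402 cells (10 000) seeded overnight, then exposed alongside vehicle. Stained with acridine orange (1 mg/mL) for 15−20 min. Autophagic vacuoles scored by fluorescence microscopy as red versus green fluorescence at 400×. Representative images from three independent experiments.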

Homo sapiens [5] = organism: Homo sapiens; assay: Selectivity ratio of IC50 for HDAC1 (unknown origin) to IC50 for human HDAC6
Outline: (§2)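 Recombinant human HDAC1, 3, 6 and 8 (fluorimetric kit) incubated with compound over a range of concentrations and Boc-Lys(Ac)-AMC substrate at 37 °C for 60 min. Reaction quenched with lysine developer; after 30 min, fluorescence read at ex 355/em 460 nm. Inhibition taken relative to control and IC50 fitted; ratios built from these IC50s.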

[6] = target: T1, Protein deacetylase HDAC6 (Homo sapiens, UniProt Q9UBN7); assay: Inhibition of human HDAC6 using Boc-Lys (Ac)-AMC as substrate incubated for 60 mins by fluorimetric assay
T1 sequence (Q9UBN7 whole entry): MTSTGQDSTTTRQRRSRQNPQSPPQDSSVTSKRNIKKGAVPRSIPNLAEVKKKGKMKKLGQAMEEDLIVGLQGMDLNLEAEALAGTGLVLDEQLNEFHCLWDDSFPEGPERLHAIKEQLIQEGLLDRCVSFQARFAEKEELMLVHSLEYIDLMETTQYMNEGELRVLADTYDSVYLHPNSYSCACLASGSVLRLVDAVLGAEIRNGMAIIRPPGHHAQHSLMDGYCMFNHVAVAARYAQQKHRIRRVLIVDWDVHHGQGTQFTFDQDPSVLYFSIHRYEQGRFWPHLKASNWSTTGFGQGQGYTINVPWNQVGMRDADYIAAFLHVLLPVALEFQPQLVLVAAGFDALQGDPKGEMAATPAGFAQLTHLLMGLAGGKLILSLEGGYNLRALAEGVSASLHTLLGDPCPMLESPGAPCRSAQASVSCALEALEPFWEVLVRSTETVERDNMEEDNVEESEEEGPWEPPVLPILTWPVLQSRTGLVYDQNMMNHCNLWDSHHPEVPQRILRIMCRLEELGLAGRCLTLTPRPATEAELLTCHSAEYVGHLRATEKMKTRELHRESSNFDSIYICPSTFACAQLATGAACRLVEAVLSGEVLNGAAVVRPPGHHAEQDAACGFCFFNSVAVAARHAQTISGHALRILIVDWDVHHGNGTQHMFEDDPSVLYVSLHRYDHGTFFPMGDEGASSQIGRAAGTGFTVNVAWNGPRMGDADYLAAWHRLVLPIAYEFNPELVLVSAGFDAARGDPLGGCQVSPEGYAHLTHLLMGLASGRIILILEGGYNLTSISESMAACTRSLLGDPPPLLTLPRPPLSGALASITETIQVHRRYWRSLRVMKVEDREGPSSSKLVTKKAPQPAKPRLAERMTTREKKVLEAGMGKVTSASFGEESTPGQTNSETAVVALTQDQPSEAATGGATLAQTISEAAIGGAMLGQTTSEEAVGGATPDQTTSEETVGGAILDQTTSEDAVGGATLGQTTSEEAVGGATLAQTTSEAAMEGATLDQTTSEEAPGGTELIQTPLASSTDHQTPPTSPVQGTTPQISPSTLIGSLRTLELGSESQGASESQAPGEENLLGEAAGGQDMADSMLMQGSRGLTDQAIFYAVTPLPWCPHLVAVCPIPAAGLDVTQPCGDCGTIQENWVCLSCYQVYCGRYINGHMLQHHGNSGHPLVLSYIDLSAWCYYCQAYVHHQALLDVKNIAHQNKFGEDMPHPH

Histone deacetylase 8 = target: T2, Histone deacetylase 8 (Homo sapiens, UniProt Q9BY41); assay: Inhibition of human HDAC8 using Boc-Lys (Ac)-AMC as substrate incubated for 60 mins by fluorimetric assay
T2 sequence (Q9BY41 whole entry): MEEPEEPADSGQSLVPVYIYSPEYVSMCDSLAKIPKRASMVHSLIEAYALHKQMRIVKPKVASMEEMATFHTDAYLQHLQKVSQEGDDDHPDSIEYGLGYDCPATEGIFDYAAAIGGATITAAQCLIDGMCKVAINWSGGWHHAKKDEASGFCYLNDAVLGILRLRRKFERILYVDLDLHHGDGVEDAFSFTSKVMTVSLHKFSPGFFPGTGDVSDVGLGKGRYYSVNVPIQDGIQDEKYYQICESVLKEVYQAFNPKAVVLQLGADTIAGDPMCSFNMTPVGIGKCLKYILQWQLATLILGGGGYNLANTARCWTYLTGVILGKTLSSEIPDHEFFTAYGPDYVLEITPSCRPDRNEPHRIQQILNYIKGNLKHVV

Homo sapiens [7] = organism: Homo sapiens; assay: Selectivity ratio of IC50 for human HDAC3 to IC50 for human HDAC6; outline: as §2
Histone deacetylase 3 = Histone deacetylase 3 (Homo sapiens, UniProt O15379); assay: Inhibition of human HDAC3 using Boc-Lys (Ac)-AMC as substrate incubated for 60 mins by fluorimetric assay
SMMC-7721 = assay: Antiproliferative activity against human SMMC7721 cells after 72 hrs by MTT assay; type: functional, cell-based; settings: SMMC-7721, 72 h
HepG2 = assay: Antiproliferative activity against human HepG2 cells after 72 hrs by MTT assay; type: functional, cell-based; settings: HepG2, 72 h
Huh-7 = assay: Antiproliferative activity against human HuH7 cells after 72 hrs by MTT assay; type: functional, cell-based; settings: Huh-7, 72 h
Bel-7402 [8] = assay: Antiproliferative activity against human Bel7402 cells after 72 hrs by MTT assay; type: functional, cell-based; settings: Bel-7402, 72 h
Bel-7402 [9] = assay: Induction of apoptosis in human Bel7402 cells assessed as increase in cleaved PARP level at 5 uM after 72 hrs by Western blot analysis; type: functional, cell-based
Outline: (§3)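 Subconfluent Bel7402 cells (1.5 × 10^5/mL) exposed to vehicle or compound for 72 h, then lysed. Lysates (0.05 mg/lane) run on 12% SDS-PAGE, transferred to nitrocellulose, blocked in 5% nonfat milk. Probed for Bax, Bcl-2, cleaved caspase-3 and cleaved PARP, with HRP secondary and chemiluminescence. Levels normalized to β-actin; three separate assays, mean ± SD.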

Bel-7402 [10] = assay: Induction of autophagy in human Bel7402 cells assessed as accumulation of autophagic vacuoles at 5 uM after 24 hrs by acridine orange staining based fluorescence microscopic method; type: functional, cell-based
Outline: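 Bel7402 cells (10 000) cultured overnight, then exposed to compound at 1.0 or 5.0 μM, or vehicle. Stained with 1 mg/mL acridine orange for 15−20 min, then dye removed. Red versus green fluorescence viewed by fluorescence microscopy at 400×. Representative images from three independent experiments.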

Bel-7402 [11] = assay: Induction of autophagy in human Bel7402 cells assessed as upregulation of LC3-2 level at 5 uM after 24 to 72 hrs by Western blot analysis; type: functional, cell-based
Outline: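 Bel7402 cells (1.5 × 10^5/mL) exposed to compound at indicated doses, or vehicle, for 24 or 72 h. Lysates (0.05 mg/lane) separated on 12% SDS-PAGE, blotted to nitrocellulose, blocked in 5% milk. Probed with anti-LC3, anti-p62 and anti-beclin-1, HRP secondary, chemiluminescent detection. Levels quantified relative to β-actin; three separate assays, mean ± SD.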

Bel-7402 [12] = assay: Induction of apoptosis in human Bel7402 cells assessed as annexin-V positive cells at 5 uM after 72 hrs by Annexin-V/PI staining based flow cytometry relative to control; type: functional
Outline: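 Bel7402 cells (10 000) cultured overnight, then exposed to compound at 1.0 or 5.0 μM, or vehicle, for 72 h. Harvested, stained with annexin-V APC and 7-AAD for 15 min. Apoptotic percentage measured by flow cytometry (APC ex 633/em 660 nm; 7-AAD ex 488/em 647 nm). Three separate assays, mean ± SD.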

Bel-7402 [13] = assay: Induction of apoptosis in human Bel7402 cells assessed as increase in cleaved caspase-3 level at 5 uM after 72 hrs by Western blot analysis; type: functional, cell-based; outline: as §3

Chain of Histone deacetylase 1 (Q13547 whole entry): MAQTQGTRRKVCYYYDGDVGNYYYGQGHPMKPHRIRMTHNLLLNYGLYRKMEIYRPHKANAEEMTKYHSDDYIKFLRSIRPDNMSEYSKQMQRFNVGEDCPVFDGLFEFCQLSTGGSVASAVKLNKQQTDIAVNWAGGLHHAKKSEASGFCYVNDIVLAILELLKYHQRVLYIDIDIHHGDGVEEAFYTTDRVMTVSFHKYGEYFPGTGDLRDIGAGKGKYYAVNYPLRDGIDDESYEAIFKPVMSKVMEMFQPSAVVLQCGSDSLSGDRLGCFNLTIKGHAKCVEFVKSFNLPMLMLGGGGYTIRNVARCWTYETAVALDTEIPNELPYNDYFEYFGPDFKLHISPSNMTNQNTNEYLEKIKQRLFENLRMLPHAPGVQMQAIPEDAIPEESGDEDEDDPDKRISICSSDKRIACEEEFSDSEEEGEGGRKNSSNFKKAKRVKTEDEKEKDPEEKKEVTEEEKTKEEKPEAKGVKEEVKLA
Chain of Histone deacetylase 3 (O15379 whole entry): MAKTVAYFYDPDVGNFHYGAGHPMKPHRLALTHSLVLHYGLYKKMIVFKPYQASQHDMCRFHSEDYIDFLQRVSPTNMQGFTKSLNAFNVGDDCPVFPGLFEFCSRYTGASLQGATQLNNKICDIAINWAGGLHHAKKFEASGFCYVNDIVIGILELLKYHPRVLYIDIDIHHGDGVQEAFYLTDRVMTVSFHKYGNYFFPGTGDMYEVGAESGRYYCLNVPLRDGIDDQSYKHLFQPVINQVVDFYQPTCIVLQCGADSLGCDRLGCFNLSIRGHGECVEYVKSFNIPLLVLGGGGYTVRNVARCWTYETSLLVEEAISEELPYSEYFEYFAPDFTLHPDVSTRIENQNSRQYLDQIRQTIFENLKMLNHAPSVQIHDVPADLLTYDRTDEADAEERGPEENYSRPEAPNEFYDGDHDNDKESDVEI

IC50 (Histone deacetylase 1) [µM] | IC50 (SMMC-7721) [µM] | IC50 (HepG2) [µM] | IC50 (Bel-7402 [8]) [µM] | SMILES | other results
0.032 | 4 | 4.8 | 1.8 | COc1ccc(-c2nc(NCCOc3ccc(/C=C/C(=O)NO)cc3OC)cc3c2[nH]c2ccccc23)cc1 | Ratio IC50 (Homo sapiens [5]): 2; IC50 [6]: 0.017 µM; IC50 (Histone deacetylase 8): > 1 µM; Ratio IC50 (Homo sapiens [7]): 7 to 11; IC50 (Histone deacetylase 3): 0.125 µM; IC50 (Huh-7): 2.8 µM
0.057 | 4.1 | 3.4 | 4 | COc1ccc(-c2nc(NCCCOc3ccc(/C=C/C(=O)NO)cc3)cc3c2[nH]c2ccccc23)cc1 | –
0.061 | 7.1 | 5.3 | 4.6 | COc1ccc(-c2nc(NCCCCOc3ccc(/C=C/C(=O)NO)cc3OC)cc3c2[nH]c2ccccc23)cc1 | IC50 (Huh-7): 6.2 µM
0.075 | 6.3 | 5.8 | 5.2 | COc1ccc(-c2nc(NCCOc3ccc(/C=C/C(=O)NO)cc3)cc3c2[nH]c2ccccc23)cc1 | –
0.125 | > 12.5 | 9.5 | 8.9 | COc1ccc(-c2nc(NCCCCOc3ccc(/C=C/C(=O)NO)cc3)cc3c2[nH]c2ccccc23)cc1 | –
– | – | – | – | O=C(CCCCCCC(=O)Nc1ccccc1)NO [VORINOSTAT] | Activity (Bel-7402 [9]): Active; Activity (Bel-7402 [10]): Active; Activity (Bel-7402 [11]): Active; Activity (Bel-7402 [12]): 45.4%; Activity (Bel-7402 [13]): Active

SMILES | IC50 (Histone deacetylase 1) [µM] | IC50 (SMMC-7721) [µM] | IC50 (HepG2) [µM] | IC50 (Bel-7402 [8]) [µM] | other results
COc1ccc2c(c1)[nH]c1c(C)nccc12 [HARMINE] | > 1 | – | – | – | inhibition [1]: Active; Activity (Bel-7402 [2]): 36.1%; inhibition [3]: Active; Activity (Bel-7402 [4]): Active
